Reference: ChEMBL document CHEMBL1125290, “Bis basic substituted diaminobenzobisthiazoles as potential antiarthritic agents” (1992)
Several values for one entry are separate records, joined by “and”; a condition that tells them apart may be missing. Equal entries are not always repeated.

Legend:
[1] = organism: Rattus norvegicus; assay: Antiinflammatory activity in D-adjuvant induced arthritis in rat measured by the change in body weight; type: functional; parameters: concentration or dose not given beside the values
[2] = tested on: Rattus norvegicus; assay: Antiinflammatory activity against D-adjuvant arthritis in injected rat paw at the dose of 5 mg/kg by oral administration; type: functional
[3] = tested on: Rattus norvegicus; assay: Antiinflammatory activity against carrageenan induced rat paw edema (CPE), dosed orally; type: functional
Outline: (§1)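 Male Sprague–Dawley rats (150 ± 10 g), five per group. Compound or vehicle given orally in 0.5% methylcellulose 1 h before subplantar injection of 0.1 mL 1% carrageenan in saline into the right hind paw. Paw volume measured by mercury displacement before dosing and 3 h after carrageenan; the difference is the edema volume. ANOVA with Dunnett's t test.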

[4] = tested on: Rattus norvegicus; assay: Antiinflammatory activity against D-adjuvant arthritis in uninjected rat paw at the dose of 5 mg/kg by oral administration; type: functional
[5] = tested on: Rattus norvegicus; assay: Antiinflammatory activity against D-adjuvant arthritis in injected rat paw at the dose of 200 mg/kg by oral administration; type: functional
[6] = tested on: Rattus norvegicus; assay: Antiinflammatory activity against D-adjuvant arthritis in uninjected rat paw at the dose of 200 mg/kg by oral administration; type: functional
[7] = tested on: Rattus norvegicus; assay: Antiinflammatory activity against D-adjuvant arthritis in uninjected rat paw at the dose of 50 mg/kg by oral administration; type: functional
Outline: (§2)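 Rat developing adjuvant arthritis screen with oral dosing on a prophylactic protocol. Percent change in body weight versus untreated animals was recorded as a preliminary toxicity sign. Significance was assessed against controls by two-tailed Student's t test, p < 0.05.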

[8] = tested on: Rattus norvegicus; assay: Antiinflammatory activity dosed orally against D-adjuvant arthritis in rat.; type: functional
[9] = tested on: Rattus norvegicus; assay: Antiinflammatory activity dosed orally against carrageenan induced rat paw edema(CPE); type: functional; outline: as §1
[10] = tested on: Rattus norvegicus; assay: Antiinflammatory activity against D-adjuvant arthritis in injected rat paw at the dose of 50 mg/kg by oral administration; type: functional
[11] = tested on: Rattus norvegicus; assay: Antiinflammatory activity against D-adjuvant arthritis in injected rat paw at the dose of 25 mg/kg by oral administration; type: functional
[12] = tested on: Rattus norvegicus; assay: Antiinflammatory activity against D-adjuvant arthritis in uninjected rat paw at the dose of 25 mg/kg by oral administration; type: functional
[13] = tested on: Rattus norvegicus; assay: Antiinflammatory activity against D-adjuvant arthritis in uninjected rat paw at the dose of 10 mg/kg by oral administration; type: functional
[14] = tested on: Rattus norvegicus; assay: Antiinflammatory activity against D-adjuvant arthritis in injected rat paw at the dose of 10 mg/kg by oral administration; type: functional
[15] = tested on: Rattus norvegicus; assay: Antiinflammatory activity against D-adjuvant arthritis in uninjected rat paw at the dose of 1.0 mg/kg by oral administration; conditions: read-out: Inhibition
[16] = tested on: Rattus norvegicus; assay: Antiinflammatory activity against D-adjuvant arthritis in injected rat paw at the dose of 1.0 mg/kg by oral administration; type: functional; outline: as §2
[17] = tested on: Rattus norvegicus; assay: Antiinflammatory activity against D-adjuvant arthritis in injected rat paw at the dose of 2.5 mg/kg by oral administration; type: functional
Outline: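 Rats dosed orally in a developing adjuvant arthritis screen; swelling of the adjuvant-injected paw scored against untreated arthritic controls. Significance by two-tailed Student's t test, p < 0.05. Percent change in body weight versus untreated animals recorded as a preliminary toxicity indication.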

[18] = tested on: Rattus norvegicus; assay: Antiinflammatory activity against D-adjuvant arthritis in uninjected rat paw at the dose of 100 mg/kg by oral administration; type: functional
[19] = tested on: Rattus norvegicus; assay: Antiinflammatory activity against D-adjuvant arthritis in injected rat paw at the dose of 100 mg/kg by oral administration; type: functional
[20] = tested on: Rattus norvegicus; assay: Antiinflammatory activity dosed orally against D-adjuvant arthritis in rat measured by the change in the weight of the body; type: functional
[21] = tested on: Rattus norvegicus; assay: Antiinflammatory activity dosed orally against carrageenan induced rat paw edema(CPE).value in the parentheses is the dose(mg/kg).; type: functional; outline: as §1

SMILES	Activity [1] [%]	Inhibition [3] [%]	inhibition in vivo at 50 mg/kg [7] [%]	inhibition in vivo at 50 mg/kg [10] [%]	further results
CCN(CC)CC(=O)Nc1nc2cc3sc(NC(=O)CN(CC)CC)nc3cc2s1.Cl.Cl	-33	9			inhibition in vivo at 5 mg/kg [2]: 11%; inhibition in vivo at 5 mg/kg [4]: 0%
Cl.Cl.O=C(CN1CCCCC1)Nc1nc2cc3nc(NC(=O)CN4CCCCC4)sc3cc2s1	-6	0.8			inhibition in vivo at 200 mg/kg [5]: 56%; inhibition in vivo at 200 mg/kg [6]: 79%
Nc1nc2c(Br)c3nc(N)sc3cc2s1	10	33			inhibition in vivo at 200 mg/kg [5]: 47%; inhibition in vivo at 200 mg/kg [6]: 37%
N#Cc1c2sc(N)nc2c(Cl)c2nc(N)sc12	3	7			inhibition in vivo at 200 mg/kg [5]: 47%; inhibition in vivo at 200 mg/kg [6]: 37%
CCN(CC)CCC(=O)Nc1nc2cc3nc(NC(=O)CCN(CC)CC)sc3cc2s1			48	29	Body weight change [8]: -5%; Inhibition [9]: 16%
O=C(CN1CCSCC1)Nc1nc2cc3nc(NC(=O)CN4CCSCC4)sc3cc2s1	6	7			inhibition in vivo at 200 mg/kg [5]: 0%; inhibition in vivo at 200 mg/kg [6]: 43%
CNc1nc2cc3nc(NC)sc3cc2s1.Cl.Cl	-30	24			inhibition in vivo at 25 mg/kg [11]: 71%; inhibition in vivo at 25 mg/kg [12]: 100%
O=C(O)CNc1nc2cc3nc(NCC(=O)O)sc3cc2s1	-25	2			inhibition in vivo at 200 mg/kg [5]: 0%; inhibition in vivo at 200 mg/kg [6]: 2%
CCN(CC)CC(=O)Nc1nc2c(Cl)c3nc(NC(=O)CN(CC)CC)sc3c(Cl)c2s1	-33	19			inhibition in vivo at 10 mg/kg [13]: 71%; inhibition in vivo at 10 mg/kg [14]: 30%
CCNCC(=O)Nc1nc2cc3nc(NC(=O)CNCC)sc3cc2s1.Cl.Cl	-28	21			inhibition in vivo at 25 mg/kg [11]: 79%; inhibition in vivo at 25 mg/kg [12]: 100%
COc1ccc2c(c1)c(CC(=O)O)c(C)n2C(=O)c1ccc(Cl)cc1 [INDOMETHACIN]					inhibition in vivo at 1 mg/kg [15]: 69%; inhibition in vivo at 1 mg/kg [16]: 61%; inhibition in vivo at 2.5 mg/kg [17]: 71%; Body weight change [8]: 18% and 28%; Inhibition [9]: 63% and 34%
CCN(CC)CCNc1nc2cc3nc(NCCN(CC)CC)sc3cc2s1	3	14			inhibition in vivo at 100 mg/kg [18]: 0%; inhibition in vivo at 100 mg/kg [19]: 33%
CCN(CC)CC(=O)Nc1nc2cc3nc(NC(=O)CCl)sc3cc2s1			0	38	Body weight change [8]: -16%; Inhibition [9]: 25%
Nc1nc2cc3sc(N)nc3cc2s1	-30	4			inhibition in vivo at 10 mg/kg [13]: 100%; inhibition in vivo at 10 mg/kg [14]: 88%
Nc1nc2c(Cl)c3nc(N)sc3c(C(F)(F)F)c2s1	3	13			inhibition in vivo at 200 mg/kg [5]: 0%; inhibition in vivo at 200 mg/kg [6]: 12%
Nc1nc2cc3nc(N)sc3cc2s1	-20	60			inhibition in vivo at 100 mg/kg [18]: 92%; inhibition in vivo at 100 mg/kg [19]: 79%
CC1CCCN(CC(=O)Nc2nc3cc4nc(NC(=O)CN5CCCC(C)C5)sc4cc3s2)C1 (stereo unspecified)	6	19			inhibition in vivo at 200 mg/kg [5]: 34%; inhibition in vivo at 200 mg/kg [6]: 63%
CCN(CC)CC(=O)Nc1nc2c(cc(Cl)c3nc(NC(=O)CN(CC)CC)sc32)s1	-58	35			inhibition in vivo at 100 mg/kg [18]: 62%; inhibition in vivo at 100 mg/kg [19]: 0%
CCN(CC)CC(=O)Nc1nc2c(C(F)(F)F)c3nc(NC(=O)CN(CC)CC)sc3c(Cl)c2s1.Cl.Cl	-22	18			inhibition in vivo at 25 mg/kg [11]: 57%; inhibition in vivo at 25 mg/kg [12]: 100%
CCC1CCCCN1CC(=O)Nc1nc2cc3nc(NC(=O)CN4CCCCC4CC)sc3cc2s1 (stereo unspecified)	-1	12			inhibition in vivo at 200 mg/kg [5]: 34%; inhibition in vivo at 200 mg/kg [6]: 65%
O=P1(N(CCCl)CCCl)NCCCO1 (stereo unspecified) [CYCLOPHOSPHAMIDE ANHYDROUS]					Body weight change [8]: -19%; Inhibition [9]: 18%; inhibition in vivo at 25 mg/kg [11]: 86%; inhibition in vivo at 25 mg/kg [12]: 100%
CCN(CC)C(C)C(=O)Nc1nc2cc3nc(NC(=O)C(C)N(CC)CC)sc3cc2s1.Cl.Cl (stereo unspecified)			0	0	Activity [20]: -19%; Inhibition [9]: 0%
CCN(CC)CC(=O)Nc1nc2cc3nc(NC(=O)CN(CC)CC)sc3c(Br)c2s1	-45	0	100	80	
O=C(CNC1CCCCC1)Nc1nc2cc3nc(NC(=O)CNC4CCCCC4)sc3cc2s1	8	20	59	3	
CCN(CC)CC(=O)Nc1nc2c(Cl)c3nc(NC(=O)CN(CC)CC)sc3c(-c3ccccc3)c2s1	-6	35	7	13	
CN(CC(=O)Nc1nc2cc3nc(NC(=O)CN(C)C4CCCCC4)sc3cc2s1)C1CCCCC1.Cl.Cl	-4	6			inhibition in vivo at 100 mg/kg [18]: 27%; inhibition in vivo at 100 mg/kg [19]: 32%
CN1CCN(CC(=O)Nc2nc3cc4nc(NC(=O)CN5CCN(C)CC5)sc4cc3s2)CC1	-25	28	0	0	
O=C(CN1CCN(c2ccccn2)CC1)Nc1nc2cc3nc(NC(=O)CN4CCN(c5ccccn5)CC4)sc3cc2s1	-2	9	16	0	
CC1CCC(NCC(=O)Nc2nc3cc4nc(NC(=O)CNC5CCC(C)C5)sc4cc3s2)C1 (stereo unspecified)	-7	11	30	11	
CC1CCC(NCC(=O)Nc2nc3cc4nc(NC(=O)CNC5CCC(C)CC5)sc4cc3s2)CC1 (stereo unspecified)	-4		54	21	Inhibition [21]: 3%
